Source: ChEMBL document CHEMBL4725388, “Characterization of Aminobenzylphenols as Protein Disulfide Isomerase Inhibitors in Glioblastoma Cell Lines” (J Med Chem, 2020)
The source made the active and inactive calls. No cut-off for these calls is given here.

Legend:
[1] = biological target: T1, Protein disulfide-isomerase (Homo sapiens, UniProt P07237); experiment: Inhibition of recombinant human wild-type N-terminal His-tagged PDIA1 expressed in Escherichia coli strain BL21(DE3) using bovine insulin as substrate preincubated for 1 hr followed by substrate addition
Summary of the method: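 IC50 from dose-response curves; PDI reductase assay for enzyme, MTT in U-87 MG cells for cytotoxicity; mean ± SD of at least three independent experiments.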
Target sequence in this assay (P07237 whole entry): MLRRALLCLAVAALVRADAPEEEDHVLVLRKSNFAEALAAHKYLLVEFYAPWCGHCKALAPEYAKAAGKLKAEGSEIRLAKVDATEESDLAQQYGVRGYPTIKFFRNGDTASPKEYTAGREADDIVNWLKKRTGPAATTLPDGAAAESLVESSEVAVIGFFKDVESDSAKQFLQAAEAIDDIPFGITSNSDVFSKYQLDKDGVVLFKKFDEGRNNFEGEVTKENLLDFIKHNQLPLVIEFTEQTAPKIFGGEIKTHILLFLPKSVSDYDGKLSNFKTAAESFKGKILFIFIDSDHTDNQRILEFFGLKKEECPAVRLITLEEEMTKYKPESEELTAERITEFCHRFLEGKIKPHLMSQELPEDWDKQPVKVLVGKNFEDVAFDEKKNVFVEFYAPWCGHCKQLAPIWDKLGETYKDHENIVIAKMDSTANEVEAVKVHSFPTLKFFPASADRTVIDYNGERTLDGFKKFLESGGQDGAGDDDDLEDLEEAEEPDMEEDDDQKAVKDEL

U-87MG ATCC [2] = experiment: Upregulation of CALR gene expression in human U-87 MG cells at 20 uM incubated for 4 hrs followed by Bru addition during last 30 mins of incubation by Trizol reagent based gene sequencing analysis; format: functional, cell-based
U-87MG ATCC [3] = experiment: Upregulation of HSPA5 gene expression in human U-87 MG cells at 20 uM incubated for 4 hrs followed by Bru addition during last 30 mins of incubation by Trizol reagent based gene sequencing analysis; format: functional, cell-based
U-87MG ATCC [4] = experiment: Upregulation of MYZAP gene expression in human U-87 MG cells at 20 uM incubated for 4 hrs followed by Bru addition during last 30 mins of incubation by Trizol reagent based gene sequencing analysis; format: functional, cell-based
U-87MG ATCC [5] = experiment: Upregulation of NQO1 gene expression in human U-87 MG cells at 20 uM incubated for 4 hrs followed by Bru addition during last 30 mins of incubation by Trizol reagent based gene sequencing analysis; format: functional, cell-based
U-87MG ATCC [6] = experiment: Upregulation of SLC7A11 gene expression in human U-87 MG cells at 20 uM incubated for 4 hrs followed by Bru addition during last 30 mins of incubation by Trizol reagent based gene sequencing analysis; format: functional, cell-based
[7] = Effect on total CALR expression in human U-87 MG cells at 20 uM measured after 12 to 48 hrs by Western blot analysis; format: ADME, cell-based; details: u-87mg atcc, time 12-48 hrs
[8] = biological target: T1, Protein disulfide-isomerase; experiment: (§1) Inhibition of N-(4-(5,5-Difluoro-1,3,7,9-tetramethyl-5H-4(Gamma4),5(Gamma4)-dipyrrolo[1,2-c:2',1'-f][1,3,2]diazaborinin-10-yl))-N-(2-(4-((6-hydroxybenzo[d]-[1,3]dioxol-5-yl)(piperidin-1-yl)methyl)benzamido)ethyl)-benzamide binding to PDIA1 in human U-87 MG cell lysates measured after 24 hrs by PAGE analysis; format: subcellular
Target sequence in this assay (P07237 18-508 limits assumed): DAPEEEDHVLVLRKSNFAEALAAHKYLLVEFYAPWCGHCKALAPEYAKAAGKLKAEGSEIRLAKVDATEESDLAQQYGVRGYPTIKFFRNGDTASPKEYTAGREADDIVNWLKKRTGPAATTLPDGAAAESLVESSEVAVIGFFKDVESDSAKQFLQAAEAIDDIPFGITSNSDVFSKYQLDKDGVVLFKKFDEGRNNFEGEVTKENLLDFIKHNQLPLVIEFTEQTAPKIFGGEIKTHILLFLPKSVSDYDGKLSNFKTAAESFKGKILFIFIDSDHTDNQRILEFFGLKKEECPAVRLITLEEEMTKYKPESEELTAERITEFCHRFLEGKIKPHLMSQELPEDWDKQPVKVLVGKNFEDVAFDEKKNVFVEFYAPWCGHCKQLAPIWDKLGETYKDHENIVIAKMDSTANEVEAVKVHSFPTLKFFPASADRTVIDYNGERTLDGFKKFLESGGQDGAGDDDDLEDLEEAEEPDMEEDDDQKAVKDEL

[9] = biological target: T2, Protein disulfide-isomerase A2 (Homo sapiens, UniProt Q13087); experiment: as §1, with “recombinant PDIA2 (unknown origin)” for “PDIA1 in human U-87 MG cell lysates”
T2 sequence (Q13087 whole entry): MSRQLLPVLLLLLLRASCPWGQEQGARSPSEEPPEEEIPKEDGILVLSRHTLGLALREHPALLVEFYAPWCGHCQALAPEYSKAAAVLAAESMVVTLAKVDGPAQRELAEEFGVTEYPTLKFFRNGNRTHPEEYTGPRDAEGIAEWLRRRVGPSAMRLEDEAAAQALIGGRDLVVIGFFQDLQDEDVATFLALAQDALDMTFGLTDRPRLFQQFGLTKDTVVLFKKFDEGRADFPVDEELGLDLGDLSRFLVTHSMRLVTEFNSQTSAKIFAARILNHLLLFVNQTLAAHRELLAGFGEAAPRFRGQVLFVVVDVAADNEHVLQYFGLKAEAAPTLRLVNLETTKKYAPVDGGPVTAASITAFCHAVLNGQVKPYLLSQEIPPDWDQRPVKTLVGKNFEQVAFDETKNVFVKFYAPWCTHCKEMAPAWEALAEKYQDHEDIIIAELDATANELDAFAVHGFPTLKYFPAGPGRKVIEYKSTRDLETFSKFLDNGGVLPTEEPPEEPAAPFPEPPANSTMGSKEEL

[10] = biological target: T3, Protein disulfide-isomerase A3 (Homo sapiens, UniProt P30101); experiment: as §1, with “recombinant PDIA3 (unknown origin)” for “PDIA1 in human U-87 MG cell lysates”
T3 sequence (P30101 whole entry): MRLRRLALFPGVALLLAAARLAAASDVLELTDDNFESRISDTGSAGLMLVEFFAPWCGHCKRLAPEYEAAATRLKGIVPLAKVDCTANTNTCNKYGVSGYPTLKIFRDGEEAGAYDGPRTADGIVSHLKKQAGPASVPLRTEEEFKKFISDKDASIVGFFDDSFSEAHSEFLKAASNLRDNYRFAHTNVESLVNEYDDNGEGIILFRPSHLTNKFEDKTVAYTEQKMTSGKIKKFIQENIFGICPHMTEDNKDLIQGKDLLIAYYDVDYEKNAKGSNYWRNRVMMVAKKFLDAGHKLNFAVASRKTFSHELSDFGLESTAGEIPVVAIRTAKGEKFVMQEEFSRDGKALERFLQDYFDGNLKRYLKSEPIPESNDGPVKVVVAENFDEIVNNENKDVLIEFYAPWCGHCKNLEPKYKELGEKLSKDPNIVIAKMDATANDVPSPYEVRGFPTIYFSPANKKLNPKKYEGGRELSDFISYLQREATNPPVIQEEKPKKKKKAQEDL

Structure (SMILES) | IC50 [1] | Activity (U-87MG ATCC [2]) | Activity (U-87MG ATCC [3]) | Activity (U-87MG ATCC [4]) | Activity (U-87MG ATCC [5]) | Activity (U-87MG ATCC [6]) | Activity [7] | inhibition [8] | inhibition (INH) [9] | inhibition (INH) [10]
Oc1c(C(c2ccncc2)N2CCCCC2)ccc2ccoc12 (stereo unspecified) | < 0.2 µM | Active | Active | Active | Active | Active | Non-Toxic | – | – | –
Oc1cc2c(cc1C(c1ccccc1)N1CCCCC1)OCO2 (stereo unspecified) | 2.9 µM | – | – | – | – | – | – | Dose-dependent effect | Dose-dependent effect | Dose-dependent effect
